Shown are actives, neighbours in structure and some others; about 3.4% of the full set was active somewhere.
m5-HT2A agonist: mouse Htr2a agonists via beta-arrestin recruitment, primary screen, cell-based, luminescence; activation, % at 7.6 µM; 5-hydroxytryptamine receptor 2A (Mus musculus), P35363; AID 624169, 2012; CHO-K1 mHTR2A beta-arrestin complementation; percent of 30 µM serotonin response; 360,000 compounds, 0.66% hits;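 active = activation above a run cutoff, the mean activation of all tested compounds plus 3 SD, cut at about 14% in these data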;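 also: 0% = plate median of compound wells and 100% = 30 µM serotonin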
TMEM16A inh: TMEM16A chloride channel inhibitors, primary screen, cell-based, HTS; HEK293 TMEM16A/YFP iodide influx fluorescence, ionomycin; normalized B-score (activity score, 25-100; higher = stronger inhibition) at 10 µM; 310,000 compounds, 1.2% hits; AID 588511, 2011;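 active = ratio plate-corrected score three or more library SD toward inhibition, starting fluorescence score within five deviations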;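 also: score derived from kinetic fluorescence span divided by baseline fluorescence per well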
Target sequence (Q8BHY3 whole entry, looked up): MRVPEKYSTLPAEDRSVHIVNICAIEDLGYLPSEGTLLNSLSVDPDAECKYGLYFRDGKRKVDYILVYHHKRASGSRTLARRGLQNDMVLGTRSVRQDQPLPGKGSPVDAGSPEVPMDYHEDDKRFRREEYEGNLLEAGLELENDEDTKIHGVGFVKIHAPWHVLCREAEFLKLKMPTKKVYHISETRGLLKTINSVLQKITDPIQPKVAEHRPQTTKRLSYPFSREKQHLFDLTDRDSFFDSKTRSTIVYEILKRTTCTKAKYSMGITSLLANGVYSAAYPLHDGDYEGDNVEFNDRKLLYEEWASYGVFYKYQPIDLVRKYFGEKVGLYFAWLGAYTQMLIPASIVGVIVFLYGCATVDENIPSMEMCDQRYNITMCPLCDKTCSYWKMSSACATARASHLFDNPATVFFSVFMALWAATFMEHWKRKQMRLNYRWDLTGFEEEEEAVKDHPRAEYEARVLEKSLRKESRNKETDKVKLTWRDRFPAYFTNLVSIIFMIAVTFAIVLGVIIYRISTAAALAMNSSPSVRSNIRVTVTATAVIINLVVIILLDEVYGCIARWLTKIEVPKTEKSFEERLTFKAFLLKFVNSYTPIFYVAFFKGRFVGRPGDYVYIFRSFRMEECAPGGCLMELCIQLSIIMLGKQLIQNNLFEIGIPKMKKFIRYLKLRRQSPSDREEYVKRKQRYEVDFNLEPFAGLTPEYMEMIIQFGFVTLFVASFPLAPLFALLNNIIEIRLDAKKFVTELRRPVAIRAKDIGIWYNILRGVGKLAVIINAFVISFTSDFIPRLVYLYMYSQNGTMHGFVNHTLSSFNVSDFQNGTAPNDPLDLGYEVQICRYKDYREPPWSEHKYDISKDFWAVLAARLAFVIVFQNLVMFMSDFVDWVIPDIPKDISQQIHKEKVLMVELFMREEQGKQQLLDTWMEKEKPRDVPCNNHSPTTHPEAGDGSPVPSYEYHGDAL
beta cell repl: inducers of MIN6 beta-cell proliferation, primary screen, ATP luminescence, uHTS. proliferation, % at 10 µM. 330,000 compounds, 0.29% hits. MIN6 cells proliferation, ATPlite luminescence, 48 h; cells starved in 0.2% serum; 100% = growth in 10% serum;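 active = compounds whose signal lies at least 3.5 SD above the mean of all wells on their plate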;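 also: 0% = DMSO-treated cells in low-serum medium and 100% = 10% serum control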
TMEM16A act: TMEM16A chloride channel activators or potentiators, primary screen, cell-based, HTS; B-score at 10 µM; Anoctamin-1 (Mus musculus), Q8BHY3; HEK293 TMEM16A/YFP-H148Q/I152L, iodide quench fluorescence; active compounds read low; 340,000 compounds, 0.3% hits; AID 623877, 2012;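 active = fluorescence-ratio B-score plate-corrected deviation score at least 3 library SD below zero, with starting fluorescence score within 5 deviations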;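 also: channel opened by trigger with iodide after compound preincubation; score built on the fluorescence ratio of max minus min over baseline; more negative score means more quench and so TMEM16A activation or potentiation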
MC4R ag barr: MC4R agonists recruiting beta-arrestin, primary screen, cell-based, luminescence, agonist arm of biased-ligand search; AID 540308, 2011; activation, % at 8.9 µM; U2OS MC4R beta-arrestin complementation; percent of melanotan II response, DMSO zero; 360,000 compounds, 0.98% hits; Melanocortin receptor 4 (Homo sapiens), P32245;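 active = activation above a per-plate cutoff, the mean activation of sample wells on that plate plus 3 SD, cut at about 8% in these data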
MC4R antagonist: MC4R antagonists of cAMP signaling, primary screen, cell-based, TR-FRET, antagonist arm of biased-ligand search | 360,000 compounds, 0.48% hits | AID 540295, 2011 | MC4R-expressing cells, MTII-stimulated cAMP, LANCE TR-FRET | inhibition, % at 6.5 µM | Melanocortin receptor 4 (Homo sapiens), P32245;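 active = inhibition above its plate's cutoff, the mean of tested wells on that plate plus 3 SD, cut at about 29% in these data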;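 also: 0% = Melanotan II alone and 100% = Melanotan II plus saturating MCL0020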
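System: U2OS-MC4R stable cell line; Technique: Eu-cAMP/anti-cAMP TR-FRET, emission 671 nm; Repeats: single well per compound; Also added: Melanotan II; Dosing: one concentration, 6.5 µM nominal; Schedule: 30-min compound, 1-h challenge, 1-h detection, room temperature.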
MC4R barr ag: MC4R beta-arrestin agonists, retest, confirmation, cell-based, luminescence, U2OS; shares compounds with MC4R ag barr; U2OS MC4R beta-arrestin recruitment; scaled DMSO 0%, Melanotan II 100%; 2,400 compounds, 31% hits; AID 602192, 2012; activation, % at 8.9 µM;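 active = mean activation across replicates above the hit cutoff set in the earlier primary screen, cut at about 8% in these data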
MOR-DOR barr ag: agonists of MOR-DOR heterodimerization, counter-screen for MC4R biased agonist project, cell-based, luminescence. shares compounds with MC4R ag barr. U2OS PathHunter beta-arrestin, beta-gal luminescence; percent of deltorphin B response, DMSO zero. activation, % at 9.2 µM. 2,400 compounds, 5.8% hits. AID 602194, 2012;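 active = mean activation across replicates exceeds the hit threshold derived in the earlier primary screen, cut at about 18% in these data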;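 also: 100% = deltorphin B at 0.9 µM final and 0% = DMSO alone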
The depositor's hits bear a star; i = inactive; nt = no result given.

SMILES	m5-HT2A agonist	TMEM16A inh	beta cell repl	TMEM16A act	MC4R ag barr	MC4R antagonist	MC4R barr ag	MOR-DOR barr ag
CCCc1c(C(=O)Nc2ccc(C(F)(F)F)cc2)cnn1-c1ccccc1	-4.5	i	-1.9	i	10.4*	-3.2	-3.9	5.5
Cc1cc(OCC(=O)C(C)(C)C)c2c(C)c(C)c(=O)oc2c1	-1.9	i	-2.8	i	14.8*	-5.3	1.2	6.0
O=S(=O)(c1ccc(Cl)cc1)N1CCN(C2CCN(Cc3ccccc3)CC2)CC1	-2.6	i	-0.7	i	-2.0	3.4	nt	nt
O=C(NCc1ccc(C(F)(F)F)cc1)C1CC(c2ccc(C(F)(F)F)cc2)=NO1 (centres undefined)	2.9	i	-5.8	i	11.8*	-6.8	2.5	6.9
CC(c1ccccc1)c1nnc(NC(=O)Nc2ccccc2F)s1 (centres undefined)	6.8	i	-3.1	i	10.3*	7.7	3.2	6.4
CN=C1SC(CC(=O)Nc2ccccc2F)C(=O)N1C (centres undefined)	0.9	i	-3.1	i	-0.2	-0.6	nt	nt
CCc1noc(C)c1C(=O)N1CCN(S(=O)(=O)c2ccc(Br)cc2Cl)CC1	1.4	i	-3.6	i	1.8	5.5	nt	nt
CC(=O)Nc1cc(-c2ccc(N(C)C)cc2)cn2c(-c3ccc(F)cc3)cnc12	-7.6	nt	nt	nt	122.6*	-8.0	69.7*	3.3
COc1ccc(NC(=O)c2sc3cc(C(F)(F)F)cnc3c2-c2cccs2)cc1	1.4	i	-1.4	i	9.8*	3.4	-0.9	3.0
Cc1ccccc1C(=O)NCCN1CCC(n2c(=O)[nH]c3ccccc32)CC1	-9.3	nt	nt	nt	nt	nt	nt	nt
CC(=O)c1cccc(NC(=O)c2noc3c2CCc2ccccc2-3)c1	5.8	i	-0.9	i	16.4*	9.9	9.7*	3.0
CCSc1nnc(-c2cnn(-c3ccccc3)c2-n2cccc2)n1C	1.3	i	-1.3	i	-2.3	1.8	nt	nt
CCCN1C(=O)/C(=C/c2ccc(N3CCOCC3)cc2)NC1=S	-4.1	i	-0.7	i	-3.6	-3.7	nt	nt
CN(c1ccc(C(=O)Nc2cccnc2)cc1)S(=O)(=O)c1ccc(Cl)cc1	5.5	i	-1.0	i	-0.2	7.4	nt	nt
CCOc1ccc2nc3cc(NCc4ccc(OC)cc4)ccc3c(N)c2c1	-11.8	i	-4.9	-6.87*	12.8*	18.8	15.0*	14.9
CC(=O)Oc1cccc2c1C(=O)c1c(OC(C)=O)cc(C(=O)O)cc1C2=O	-0.2	i	-1.1	i	-4.2	-17.2	nt	nt
Cc1cccc(N2CCN(C(=S)Nc3ccc4nc(N5CCN(C)CC5)cc(C)c4c3)CC2C)c1 (centres undefined)	0.9	i	-5.8	i	13.6*	-4.6	4.2	16.5
Cc1cc(C(=O)Nc2cc(C)n(Cc3ccc(Cl)cc3)n2)no1	4.3	i	0.4	i	-0.1	9.2	nt	nt
CCC1(C)Cc2c(sc3nc(SCC(=O)c4ccccc4)[nH]c(=O)c23)CO1 (centres undefined)	-2.0	i	1.3	i	11.7*	17.5	-1.4	6.8
Cc1ccccc1OCC(O)CN1CCN(CC(O)COc2ccccc2C)CC1 (centres undefined)	-8.9	i	-0.8	i	-1.2	9.5	nt	nt
CC1(C)CCc2cc(S(=O)(=O)N3CCN(S(=O)(=O)c4c(F)cccc4F)CC3)ccc2O1	4.1	nt	-0.6	i	0.3	3.9	nt	nt
NC(CCc1ccccc1)c1csc(NC(=O)Nc2ccccc2Oc2ccccc2)n1 (centres undefined)	-0.1	nt	nt	nt	17.6*	12.2	3.8	24.5*
Cc1c(C(=O)Nc2nccs2)oc2c(Cl)cccc12	1.1	i	2.9	i	21.8*	-8.6	0.9	6.0
COc1cc(NC(=O)c2cccs2)c(OC)cc1NC(=O)CCC(=O)Nc1ccc(C)cc1	-5.5	i	5.3	i	12.8*	12.3	2.8	0.7
COc1ccc(NC(=O)N(C)C[C@H]2Oc3c(NC(=O)NC(C)C)cccc3C(=O)N([C@H](C)CO)C[C@@H]2C)cc1	3.3	nt	-4.5	i	0.6	3.9	nt	nt
SMILES	m5-HT2A agonist	TMEM16A inh	beta cell repl	TMEM16A act	MC4R ag barr	MC4R antagonist	MC4R barr ag	MOR-DOR barr ag
COc1ccc(S(=O)(=O)N2CCC(NC(=O)c3cccnc3)CC2)cc1	1.1	i	-3.5	i	-1.4	-4.2	nt	nt
CC(C)C(=O)Nc1cccc(COc2ccccc2CN(Cc2ccccc2)C(=O)OC(C)(C)C)c1	-5.6	nt	nt	nt	2.2	7.3	nt	nt
CCCCC[C@@H](C)N1C[C@@H](COCc2ccccc2)Oc2cc(N3CCC[C@@H]3COC)ccc2S1(=O)=O	5.3	nt	nt	nt	nt	nt	nt	nt
Cc1ccc(-c2c(C)c(-c3ccc(F)cc3)nc(N)c2C#N)o1	-0.9	i	-3.5	i	13.2*	10.3	1.3	9.7
O=C(NCc1ccc(OC(F)(F)F)cc1)C1CC(c2ccc(C(F)(F)F)cc2)=NO1 (centres undefined)	5.7	i	-4.9	i	5.2	4.6	nt	nt
Cc1c(NC(=O)COC(=O)c2cc(-c3ccc(-c4ccccc4)cc3)nc3ccccc23)c(=O)n(-c2ccccc2)n1C	0.8	i	nt	i	17.7*	4.3	1.1	2.8
C[C@@H]1CN([C@H](C)CO)C(=O)c2c(c3ccccc3n2C)-c2ccccc2CO[C@H]1CN(C)Cc1ccc(Oc2ccccc2)cc1	8.2	nt	nt	nt	-2.2	6.3	nt	nt
CC1(C(=O)Nc2ccc3c(c2)OCCO3)CCN1C(=O)c1cccc(F)c1 (centres undefined)	0.0	nt	nt	nt	-1.8	-2.1	nt	nt
CCCCc1ccc(S(=O)(=O)NC(=O)C2(C)CCN2C(=O)c2cccc(F)c2)cc1 (centres undefined)	-0.8	nt	nt	nt	0.4	-5.7	nt	nt
CC(C)c1ccc(NS(=O)(=O)c2ccc(-n3cccn3)cc2)cc1	-2.3	i	-3.4	i	13.3*	2.7	16.9*	10.7
CCOC(=O)c1cccc(Nc2nc(-c3cccnc3)nc3ccccc23)c1	3.3	i	-3.6	i	11.6*	4.8	5.5	6.7
Oc1ccc(Cl)cc1CNCc1ccc(Cl)cc1	-12.2	i	-6.2	i	-0.1	5.5	nt	nt
COc1cc2nc(N3CCN(c4cc(C)ccc4C)CC3)nc(N)c2cc1OC	-15.0	i	-7.0	i	12.1*	6.8	9.8*	20.7*

Screens (PubChem BioAssay)
